Legend:
Human betaherpesvirus 5 [1] = experiment: Antiviral activity against human cytomegalovirus (HCMV) in yield reduction assay; format: functional
Human alphaherpesvirus 1 = experiment: Antiviral activity against herpes simplex virus type 1 (HSV-1) was performed by HSV-1 ELISA assays.; format: functional, organism-based
Summary of the method: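 HSV-1 strain KOS (used in most experiments); ELISA read-out, quadruplicate wells; IC50 from linear regression of percent inhibition against log drug concentration.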

HFF = experiment: Cytotoxicity produced in human foreskin fibroblasts (HFF) cells was estimated by visual scoring of cells unaffected by virus infection in the plaque-reduction assay.; format: ADME, cell-based
Summary of the method: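 Uninfected HFF cells in the HCMV plaque-reduction plates, examined at 30-fold magnification; drug-induced cytopathology scored 0–4 on the day of staining for plaque counting.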

Human betaherpesvirus 5 [2] = experiment: Antiviral activity against human cytomegalovirus (HCMV) in plaque reduction assay; format: functional, organism-based
Summary of the method: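 HCMV Towne strain (plaque-purified P0) on HFF monolayers; inoculum ~100 PFU in 0.2 mL; compounds dissolved in overlay medium; plaques counted after staining; IC50 from linear regression of percent inhibition vs log concentration; averages of duplicate or triplicate experiments.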

Human betaherpesvirus 5 [3] = experiment: Antiviral activity against human cytomegalo virus (HCMV) in yield reduction assay; format: functional
KB [4] = experiment: Inhibitory activity against growth of human epidermoid oral carcinoma KB cell line; format: functional, cell-based
Summary of the method: (§1)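 KB cells grown in MEM with Hank's salts plus 10% calf serum; logarithmically growing cells, staining-based growth read-out, quadruplicate assays; IC50 from linear regression of percent inhibition vs log drug concentration.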

KB [5] = experiment: Inhibitory activity against growth of KB cell.; format: functional, cell-based; conditions: Homo sapiens; summary of the method: as §1

Structure (SMILES) | IC90 (Human betaherpesvirus 5 [1]) [µM] | IC50 (Human alphaherpesvirus 1) [µM] | IC50 (HFF) [µM] | IC50 (Human betaherpesvirus 5 [2]) [µM] | IC90 (Human betaherpesvirus 5 [3]) [µM] | IC50 (KB [4]) [µM] | IC50 (KB [5]) [µM]
OC[C@H]1O[C@@H](n2cnc3cc(Cl)c(Cl)cc32)[C@H](O)[C@@H]1O [DICHLORORIBOBENZIMIDAZOLE] | 19 | – | – | – | – | – | –
Nc1ccc2nc(Cl)n(C3O[C@H](CO)[C@@H](O)[C@H]3O)c2c1 (stereo partly specified) | – | > 100 | > 300 | > 100 | – | – | –
OC[C@H]1O[C@@H](n2c(Cl)nc3cc(Cl)c(Cl)cc32)[C@H](O)[C@@H]1O | – | – | – | 2.8 | 1.3 | – | –
OC[C@H]1O[C@@H](n2c(=S)[nH]c3ccc(Cl)cc32)[C@H](O)[C@@H]1O | – | > 100 | > 100 | > 100 | – | > 100 | –
O=[N+]([O-])c1ccc2[nH]c(Cl)nc2c1 | – | 21 | 20 | 6 | – | – | –
COc1nc2ccc(Cl)cc2n1C1O[C@H](CO)[C@@H](O)[C@H]1O (stereo partly specified) | – | > 100 | > 100 | > 100 | – | > 100 | –
OC[C@H]1OC(n2c(Cl)nc3cc(Cl)ccc32)[C@H](O)[C@@H]1O (stereo partly specified) | 100 | > 100 | > 100 | 150 | – | – | –
Nc1ccc2c(c1)nc(Cl)n2C1O[C@H](CO)[C@@H](O)[C@H]1O (stereo partly specified) | – | – | > 300 | > 300 | – | – | –
OC[C@H]1OC(n2c(Cl)nc3ccc(Cl)cc32)[C@H](O)[C@@H]1O (stereo partly specified) | 52 | > 100 | > 100 | 58 | – | – | –
OC[C@H]1OC(n2c(SCc3ccccc3)nc3ccc(Cl)cc32)[C@H](O)[C@@H]1O (stereo partly specified) | – | > 100 | > 100 | > 100 | – | – | –
CSc1nc2ccc(Cl)cc2n1C1O[C@H](CO)[C@@H](O)[C@H]1O (stereo partly specified) | – | < 100 | > 100 | > 100 | – | – | –
Nc1nc2c(ncn2COC(CO)CO)c(=O)[nH]1 [GANCICLOVIR] | – | – | > 100 | – | 1.6 | – | > 100
